High-throughput results deposited in PubChem BioAssay by several laboratories.
PHOSPHO1 block: PubChem AID 1565; recombinant PHOSPHO1, absorbance phosphatase assay; inhibition, % at 13.3 µM; Phosphoethanolamine/phosphocholine phosphatase (Homo sapiens), Q8TCT1; hit rate 1.1% among 290,000; in the data active = inhibition above about 60%
PGE2 EP2 inh: human EP2 receptor antagonists, primary screen, TR-FRET cAMP, C6 glioma cells | hit rate 0.52% among 260,000 | Prostaglandin E2 receptor EP2 subtype (Homo sapiens), P43116 | inhibition, % at 25 µM | C6 glioma cells expressing human EP2; cells stimulated with saturating PGE2;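 active = percent inhibition above 40 after rounding to a whole number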;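 also: rat C6 glioma host cells with rolipram phosphodiesterase inhibitor present; the protocol text gives 20 µM as final concentration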
Tb hexokinase: Trypanosoma brucei hexokinase 1 inhibitors, primary screen, biochemical, G6PDH-coupled NADH absorbance, MLSCN library; hexokinase 1 [Trypanosoma brucei]; recombinant TbHK1, G6PDH-coupled NADH A340; inhibition, % at 10 µM; hit rate 0.11% among 220,000;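 active = inhibition of 50% or more in the single-dose primary screen; inactive = inhibition below 50%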
HKDC1 inh: HKDC1 hexokinase inhibitors, primary screen, biochemical, fluorescence, uHTS; hit rate 0.16% among 340,000; inhibition, % at 20 µM; recombinant HKDC1, G6PDH/diaphorase resazurin coupled fluorescence; AID 493160, 2011;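 active = inhibition above about 35% when tested at 20 µM, limit read from the data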
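Assay system: in-house recombinant HK5 (HKDC1) enzyme. Input: HKDC1 at 5 µg/mL. Medium: Tris pH 8.0 buffer with MgCl2, Tween-20, BSA, BME. Dosing: single 20 µM dose. Schedule: 90 min reaction incubation at room temperature, dark. Signal: resazurin-to-resorufin fluorescence via G6PDH and diaphorase coupling, 525/613 nm. Controls: DMSO-enzyme wells negative, buffer-substituted wells positive.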
EP2 modulator: EP2 receptor modulators, cAMP readout, primary screen, cell-based, HTRF cAMP, PGE2 stimulation. induction, % at 25 µM. hit rate 0.83% among 260,000. EP2-expressing cells, cAMP HTRF FRET, PGE2 co-stimulation;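 active = compounds whose cAMP rise, as percent of the full-agonist control response, exceeds 60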;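 also: rat C6 glioma line stably carrying human EP2 under a CMV promoter; the protocol text gives 20 µM as final concentration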
PfG6PD inh: PfG6PD enzyme inhibitors, primary screen, biochemical, fluorescence intensity, uHTS. glucose-6-phosphate dehydrogenase-6-phosphogluconolactonase (Plasmodium falciparum 3D7). PfGluPho enzyme, NADPH resazurin-diaphorase fluorescence. inhibition, % at 20 µM. hit rate 0.78% among 350,000. AID 504690, 2011;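 active = inhibition reaching at least a set limit at 20 µM in the primary screen, cut at about 59% in these data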
PfGluPho conf: PfG6PD inhibitors, hit retest, confirmation, biochemical, fluorescence intensity, single concentration; shares compounds with PfG6PD inh; recombinant PfGluPho, NADPH-diaphorase-resazurin fluorescence; inhibition, % at 20 µM; hit rate 34% among 2,400; AID 504753, 2011;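 active = inhibition of at least 50% at 20 µM in any single replicate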
Diaph ctr 10uM: diaphorase inhibitors and chemical oxidizers, confirmation, counter-screen for P. falciparum G6PD inhibitor project, biochemical, fluorescence intensity, 10 µM NADPH; shares compounds with PfG6PD inh; diaphorase-coupled resazurin reduction, NADPH 10 uM; inhibition, % at 20 µM; hit rate 39% among 820; AID 504862, 2011;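 active = average inhibition reaching 50% or more with the compound at 20 µM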;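 also: resorufin red fluorescence formed as diaphorase reduces resazurin using NADPH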
Diaphorase 30uM: diaphorase inhibitors and chemical oxidizers, confirmation, counter-screen for P. falciparum G6PD inhibitor project, biochemical, fluorescence intensity, 30 µM NADPH | hit rate 29% among 820 | Diaphorase/resazurin coupled assay, resorufin fluorescence | inhibition, % at 20 µM | shares compounds with PfG6PD inh | AID 504863, 2011;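 active = inhibition averaging 50% or more, tested at 20 µM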
Large screens that a line does not name were inactive (follow-up assays come after a bar, where shown). Only some compounds are listed: those with a hit (about 2.5% of all), similar ones and a draw of the others.

COc1ccc([C@@H]2C[C@H](C(=O)N3CCOCC3)N(C)S(=O)(=O)N2)cc1OC	none (no result: PHOSPHO1 block, PGE2 EP2 inh, Tb hexokinase, HKDC1 inh, PfG6PD inh)
Nc1ccc(N2CCCC2)c(S(=O)(=O)Nc2cccc(C(F)(F)F)c2)c1	PfG6PD inh 80 (no result: PHOSPHO1 block, PGE2 EP2 inh, Tb hexokinase, EP2 modulator) | PfGluPho conf inactive
Cn1c(=O)c2[nH]c(-c3ccccc3)c(O)c2n(C)c1=O	PfG6PD inh 71 | PfGluPho conf 59 | Diaph ctr 10uM inactive | Diaphorase 30uM inactive
COc1cc(CN(CCCN2CCOCC2)Cc2ccc(C)o2)cc2c1OCO2	none (no result: PHOSPHO1 block, Tb hexokinase, HKDC1 inh, PfG6PD inh)
COc1ccccc1NS(=O)(=O)c1cc(N)ccc1N1CCCC1	PfG6PD inh 70 (no result: PHOSPHO1 block, PGE2 EP2 inh, Tb hexokinase, EP2 modulator) | PfGluPho conf inactive
Cc1cc(C)c2cc(C)c(SCC(=O)N3CCCC3)nc2c1	none (no result: PHOSPHO1 block, Tb hexokinase, HKDC1 inh, PfG6PD inh)
Cn1c(=O)[nH]c(=O)c2c1[nH]c(=S)n2CCCc1ccccc1	PfG6PD inh 75 (no result: PGE2 EP2 inh, Tb hexokinase, EP2 modulator) | PfGluPho conf 49 | Diaph ctr 10uM inactive | Diaphorase 30uM inactive
C=CCN(CC=C)C(=S)NC(=O)c1ccc([N+](=O)[O-])cc1	PfG6PD inh 86 | PfGluPho conf inactive
Cc1ccccc1C1C2=C(CCCC2=O)N(C)C2=C1C(=O)CCC2	none (no result: PHOSPHO1 block, Tb hexokinase, HKDC1 inh, PfG6PD inh)
COCCn1nnnc1C(c1ccc(Cl)cc1)N1CCN2CCCC2C1 (stereo not given)	none (no result: PHOSPHO1 block, Tb hexokinase, HKDC1 inh, PfG6PD inh)
O=C1C(=Cc2ccccc2O)SC(=S)N1CCCN1CCOCC1	PfG6PD inh 71 (no result: PHOSPHO1 block, PGE2 EP2 inh, Tb hexokinase, HKDC1 inh, EP2 modulator) | PfGluPho conf inactive
O=C(NC1CC1)c1ccc(CN2CCOCC2)cc1	none (no result: PHOSPHO1 block, Tb hexokinase, HKDC1 inh, PfG6PD inh)
O=C1N=C(c2ccccc2)S/C1=C\c1cccs1	PHOSPHO1 block 95, PfG6PD inh 63 | PfGluPho conf inactive
Cc1cccc2cc(CN(C(=O)Nc3cccc(Cl)c3)C3CCCC3)c(=O)[nH]c12	none (no result: PHOSPHO1 block, Tb hexokinase, HKDC1 inh, PfG6PD inh)
O=[N+]([O-])c1ccc(-c2nc3ccc([N+](=O)[O-])cc3[nH]2)cc1	PfG6PD inh 86 | PfGluPho conf inactive
COc1cccc(-c2nn(C)c3sc(C(=O)NCc4ccc(C)o4)cc23)c1	PfG6PD inh 64 | PfGluPho conf inactive
CCOC(=O)Cc1[nH]nc2c1C(c1ccncc1)C(C#N)=C(N)O2 (stereo not given)	none (no result: PHOSPHO1 block, Tb hexokinase, HKDC1 inh, PfG6PD inh)
N#Cc1c(/N=C/C=C/c2ccccc2)sc2c1CCCC2	PfG6PD inh 60 | PfGluPho conf inactive
O=c1[nH]c(N2CCCCC2)nc2c1CCN(Cc1cc3c(cc1Cl)OCO3)C2	none (no result: PHOSPHO1 block, PGE2 EP2 inh, Tb hexokinase, HKDC1 inh, PfG6PD inh)
O=c1[nH]c(=O)c2[nH]c(=S)n(-c3ccccc3)c2[nH]1	PfG6PD inh 64 (no result: PHOSPHO1 block, PGE2 EP2 inh, Tb hexokinase, EP2 modulator) | PfGluPho conf inactive
CCn1c(SCC(=O)Nc2ccc3c(c2)OCO3)nnc1-c1cccs1	none (no result: PHOSPHO1 block, Tb hexokinase, HKDC1 inh, PfG6PD inh)
Cc1ccc(C2=NN(CC(=O)NC3CC3)C(=O)c3cc4ccccc4n3C2)cc1	none (no result: PHOSPHO1 block, PGE2 EP2 inh, Tb hexokinase, HKDC1 inh, PfG6PD inh)
COc1cc2ccc(=O)oc2c(CC=C(C)C)c1OC	none
Cc1cc(-c2cc(N)c(=O)n(CC(=O)NC(C)(C)C)n2)c(C)o1	none (no result: PHOSPHO1 block, Tb hexokinase, HKDC1 inh, PfG6PD inh)
O=c1c2cc(F)ccc2sn1-c1ccccc1Cl	PfG6PD inh 123 (no result: PHOSPHO1 block, PGE2 EP2 inh, Tb hexokinase, HKDC1 inh, EP2 modulator) | PfGluPho conf 110 | Diaph ctr 10uM inactive | Diaphorase 30uM inactive
Cn1c(=O)n(Cc2ccccc2Cl)c(=O)c2c1[nH]c(=S)n2C	PfG6PD inh 60 (no result: PGE2 EP2 inh, Tb hexokinase, EP2 modulator) | PfGluPho conf inactive
COc1ccccc1-n1c(=O)oc2ccc(Cl)cc2c1=O	PfG6PD inh 61 | PfGluPho conf inactive
O=C(NC(NC(=O)c1ccccc1)C(=O)c1ccccc1)c1ccccc1	none
CN1[C@@H](C(=O)Nc2ccc(F)c(Cl)c2)C[C@@H](c2cccs2)NS1(=O)=O	none (no result: PHOSPHO1 block, PGE2 EP2 inh, Tb hexokinase, HKDC1 inh, PfG6PD inh)
